Assay results from ChEMBL document CHEMBL4316616, “Efficacy of TLR7 agonistic imidazoquinoline as immunochemotherapeutic agent against P. Berghei ANKA infected rodent host” (Bioorg Med Chem Lett, 2019).
The source made the active and inactive calls. The calls are words filed in the database; no cut-off is given here.

What was measured:
[1] = Toxicity in Laca mouse infected with Plasmodium berghei ANKA assessed as death at 10 mg/kg, po administered for 4 days measured on day 21; type: organism-based; settings: in vivo, 96 h
Outline: (§1)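 Groups of 6 mice, infected i.p. on D0 with 1x10⁶ P. berghei ANKA parasitized RBCs. Chloroquine 10 mg/kg given orally in 0.2 mL/mouse daily D0–D3. Infected PBS-dosed and uninfected controls were included. Mice were followed for survival, with parasitemia checked on Giemsa-stained thin blood smears of individual mice.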

Plasmodium berghei [2] = assay: Antiparasitic activity against Plasmodium berghei ANKA infected in Laca mouse assessed as reduction in parasitemia at 10 mg/kg, po administered for 4 days measured up to day 15 by Giemsa-staining based assay; type: functional, organism-based
Plasmodium berghei [3] = assay: Antiparasitic activity against Plasmodium berghei ANKA infected in Laca mouse assessed as decrease in serum TNFalpha level at 10 mg/kg, po administered for 4 days measured on day 10 by sandwich ELISA; type: functional, organism-based
Plasmodium berghei [4] = assay: Antiparasitic activity against Plasmodium berghei ANKA infected in Laca mouse assessed as increase in IFN-gamma level in serum at 10 mg/kg, po administered for 4 days measured on day 10 by sandwich ELISA
Plasmodium berghei [5] = assay: Antiparasitic activity against Plasmodium berghei ANKA infected in Laca mouse assessed as parasitemia at 10 mg/kg, po administered for 4 days measured on day 21 by Giemsa-staining based assay; type: functional
Plasmodium berghei [6] = assay: Antiparasitic activity against Plasmodium berghei ANKA infected in Laca mouse assessed as increase in serum IL-12 level at 10 mg/kg, po administered for 4 days measured on day 10 by sandwich ELISA; type: functional, organism-based
Plasmodium berghei [7] = assay: Antiparasitic activity against Plasmodium berghei ANKA infected in Laca mouse assessed as parasitemia at 10 mg/kg, po administered for 4 days measured on day 17 by Giemsa-staining based assay; type: functional
[8] = Toxicity in Laca mouse infected with Plasmodium berghei ANKA assessed as death at 10 mg/kg, po administered for 4 days measured after 21 days; type: organism-based; settings: in vivo, 504 h; outline: as §1
Plasmodium berghei [9] = assay: Antimalarial activity against Plasmodium berghei ANKA infected in Swiss albino mouse assessed as reduction in parasitemia at 25 mg/kg, po for 4 days dosed 2 hrs post infection and measured 5 days post infection by Giemsa staining based Peter's 4 day test; type: functional; parameters: scale not given: the % may be the effect or the level left
Plasmodium berghei [10] = assay: Antiparasitic activity against Plasmodium berghei ANKA infected in Laca mouse assessed as increase in Treg cell level in brain at 10 mg/kg, po administered for 4 days measured on day 10 by flow cytometry; type: functional, organism-based
Plasmodium berghei [11] = assay: Antiparasitic activity against Plasmodium berghei ANKA infected in Swiss albino mouse assessed as reduction in parasitemia at 10 mg/kg, po by Peter's 4 day test; type: functional; parameters: scale not given: the % may be the effect or the level left
Plasmodium berghei [12] = assay: Antiparasitic activity against Plasmodium berghei ANKA infected in Laca mouse assessed as reduction in CD8+ cell level in brain at 10 mg/kg, po administered for 4 days measured on day 10 by flow cytometry; type: functional, organism-based
Plasmodium berghei [13] = assay: Antiparasitic activity against Plasmodium berghei ANKA infected in Laca mouse assessed as increase in serum IL-27 level at 10 mg/kg, po administered for 4 days measured on day 10 by sandwich ELISA; type: functional, organism-based
Plasmodium berghei [14] = assay: Antiparasitic activity against Plasmodium berghei ANKA infected in Laca mouse assessed as increase in serum IL-10 level at 10 mg/kg, po administered for 4 days measured on day 10 by sandwich ELISA; type: functional, organism-based
Plasmodium berghei [15] = assay: Antiparasitic activity against Plasmodium berghei ANKA infected in Laca mouse assessed as increase in CD3+ cell level in spleen at 10 mg/kg, po administered for 4 days measured on day 10 by flow cytometry; type: functional, organism-based
Plasmodium berghei [16] = assay: Antiparasitic activity against Plasmodium berghei ANKA infected in Laca mouse assessed as reduction in CD4+ cell level in brain at 10 mg/kg, po administered for 4 days measured on day 10 and 21 by flow cytometry; type: functional, organism-based
Plasmodium berghei [17] = assay: Antiparasitic activity against Plasmodium berghei ANKA infected in Laca mouse assessed as reduction in CD3+ cell level in brain at 10 mg/kg, po administered for 4 days measured on day 10 by flow cytometry; type: functional, organism-based

In the case of `CCN(CC)CCCC(C)Nc1ccnc2cc(Cl)ccc12` (configuration not stated) [CHLOROQUINE], the Activity [1] is reported as “Toxic”, the Activity (Plasmodium berghei [2]) is reported as “Active” and the Activity (Plasmodium berghei [3]) is reported as “Active”. For the same molecule, the Activity (Plasmodium berghei [4]) was “Active”, the Activity (Plasmodium berghei [5]) was 10.76% and the Activity (Plasmodium berghei [6]) was “Active”. For the same molecule, the Activity (Plasmodium berghei [7]) was 5.99%, the Activity [8] was “Toxic” and the Activity (Plasmodium berghei [9]) was 89.04%. The Activity (Plasmodium berghei [10]) was “Active”, the Activity (Plasmodium berghei [11]) was 58.3% and the Activity (Plasmodium berghei [12]) was “Active”. The Activity (Plasmodium berghei [13]) was “Active”, the Activity (Plasmodium berghei [14]) was “Active” and the Activity (Plasmodium berghei [15]) was “Active”. The Activity (Plasmodium berghei [16]) was “Active” and the Activity (Plasmodium berghei [17]) was “Active”.
